Measured values from ChEMBL document CHEMBL1154419, “Pharmacodynamic effects of telavancin against methicillin-resistant and methicillin-susceptible Staphylococcus aureus strains in the presence of human albumin or serum and in an in vitro kinetic model” (Antimicrob Agents Chemother, 2007).
Active and inactive are the calls of the source. The rule behind the calls is not given here.

Legend:
Staphylococcus aureus [1] = experiment: Antibacterial activity against methicillin-resistant Staphylococcus aureus ATCC 33591 assessed as change in bacterial burden at 40 mg/liter after 4 hrs; assay type: functional
How it was run: (§1)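 In vitro kinetic model: spinner flask with 0.45-μm filter and prefilter, stirred, M-H broth at 37°C, starting inoculum approx. 5 × 10⁵ CFU/ml. Single initial drug dose of 1.0 to 40 mg/liter, with flow set to give a half-life of approx. 8 h. Viable counts at 0, 2, 4, 6, 8, 12 and 24 h. Duplicate runs per strain and concentration.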

Staphylococcus aureus [2] = experiment: Antibacterial activity against methicillin-resistant Staphylococcus aureus ATCC 33591 assessed as change in bacterial burden at 10 mg/liter after 24 hrs; assay type: functional; how it was run: as §1
Staphylococcus aureus [3] = experiment: Antibacterial activity against methicillin-susceptible Staphylococcus aureus ATCC 13709 assessed as change in bacterial burden at 2.5 mg/liter after 4 hrs; assay type: functional
Staphylococcus aureus [4] = experiment: Antibacterial activity against methicillin-susceptible Staphylococcus aureus ATCC 13709 assessed as change in bacterial burden at 1 mg/liter after 8 hrs; assay type: functional
Staphylococcus aureus [5] = experiment: Antibacterial activity against methicillin-resistant Staphylococcus aureus ATCC 33591 assessed as change in bacterial burden at 5 mg/liter after 12 hrs; assay type: functional; how it was run: as §1
Staphylococcus aureus [6] = experiment: Antibacterial activity against methicillin-susceptible Staphylococcus aureus ATCC 13709 assessed as change in bacterial burden at 2.5 mg/liter after 8 hrs; assay type: functional
Staphylococcus aureus [7] = experiment: Antibacterial activity against methicillin-susceptible Staphylococcus aureus ATCC 13709 assessed as change in bacterial burden at 40 mg/liter after 6 hrs; assay type: functional
Staphylococcus aureus [8] = experiment: Antibacterial activity against methicillin-resistant Staphylococcus aureus COL infected New Zealand white rabbit endocarditis model assessed as reduction in mean aortic vegetation titer at 30 mg/kg, iv twice daily after 4 days; assay type: functional, Aorta
Staphylococcus aureus [9] = experiment: Antibacterial activity against methicillin-susceptible Staphylococcus aureus ATCC 13709 assessed as change in bacterial burden at 1 mg/liter after 2 hrs; assay type: functional
Staphylococcus aureus [10] = experiment: Antibacterial activity against methicillin-susceptible Staphylococcus aureus ATCC 13709 assessed as change in bacterial burden at 20 mg/liter after 4 hrs; assay type: functional
Staphylococcus aureus [11] = experiment: Antibacterial activity against methicillin-susceptible Staphylococcus aureus ATCC 13709 assessed as change in bacterial burden at 40 mg/liter after 12 hrs; assay type: functional; how it was run: as §1
Staphylococcus aureus [12] = experiment: Antibacterial activity against methicillin-susceptible Staphylococcus aureus ATCC 13709 assessed as change in bacterial burden at 20 mg/liter after 24 hrs; assay type: functional
Staphylococcus aureus [13] = experiment: Antibacterial activity against methicillin-susceptible Staphylococcus aureus ATCC 13709 assessed as change in bacterial burden at 10 mg/liter after 4 hrs; assay type: functional
Staphylococcus aureus [14] = experiment: Antibacterial activity against methicillin-susceptible Staphylococcus aureus ATCC 13709 assessed as bacterial killing at 0.5 to 50 times MIC after 24 hrs; assay type: functional
How it was run: (§2)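 Static time-kill in M-H broth, in M-H broth with 40 g/liter fatty-acid-free purified human albumin, or in M-H broth with inactivated 50% human serum. Inoculum approx. 5 × 10⁵ CFU/ml, drug at 0.5, 1, 2.5, 5, 10, 25 and 50× MIC, 37°C. Samples at 0, 3, 6, 12 and 24 h plated on blood agar, counted after 24 h. Detection limit 5 × 10¹ CFU/ml. Run in duplicate.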

Staphylococcus aureus [15] = experiment: Antibacterial activity against methicillin-susceptible Staphylococcus aureus ATCC 13709 assessed as change in bacterial burden at 20 mg/liter after 6 hrs; assay type: functional; how it was run: as §1
Staphylococcus aureus [16] = experiment: Antibacterial activity against methicillin-resistant Staphylococcus aureus ATCC 33591 assessed as change in bacterial burden at 2.5 mg/liter after 8 hrs; assay type: functional; how it was run: as §1
Staphylococcus aureus [17] = experiment: Antibacterial activity against methicillin-susceptible Staphylococcus aureus ATCC 13709 in MH-broth; assay type: functional, organism-based
Staphylococcus aureus [18] = experiment: Antibacterial activity against methicillin-resistant Staphylococcus aureus ATCC 33591 assessed as bacterial regrowth at 0.5 times MIC after 24 hrs in presence of human albumin; assay type: functional, organism-based; how it was run: as §2
Plasma = experiment: Protein binding in human plasma; assay type: ADME, cell-free
Staphylococcus aureus [19] = experiment: Antibacterial activity against methicillin-susceptible Staphylococcus aureus ATCC 13709 assessed as bacterial killing at 10 times MIC after 6 hrs in MH-broth; assay type: functional, organism-based
Staphylococcus aureus [20] = experiment: Antibacterial activity against methicillin-susceptible Staphylococcus aureus ATCC 13709 assessed as change in bacterial burden at 5 mg/liter after 12 hrs; assay type: functional
Staphylococcus aureus [21] = experiment: Antibacterial activity against methicillin-resistant Staphylococcus aureus ATCC 33591 assessed as bacterial killing at 10 times MIC after 24 hrs in MH-broth; assay type: functional, organism-based
How it was run: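 Strain diluted in M-H broth to approx. 10⁵ CFU/ml and grown 6 h into log phase, then split. Broth tubes got drug at 10× MIC directly. PBS tubes were transferred to PBS and held 3 h more, then dosed at 10× MIC. Growth controls were run in each medium. Viable counts at 0, 3, 6, 9, 12 and 24 h. Run in duplicate.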

[22] = Ratio of AUC in in vitro kinetic model containing Mueller-Hinton broth and methicillin-susceptible Staphylococcus aureus ATCC 13709 to MIC for methicillin-susceptible Staphylococcus aureus ATCC 13709 in bacterial killing stage; assay type: functional
Staphylococcus aureus [23] = experiment: Antibacterial activity against methicillin-susceptible Staphylococcus aureus ATCC 13709 assessed as change in bacterial burden at 40 mg/liter after 24 hrs; assay type: functional
Staphylococcus aureus [24] = experiment: Antibacterial activity against methicillin-resistant Staphylococcus aureus ATCC 33591 assessed as change in bacterial burden at 2.5 mg/liter after 24 hrs; assay type: functional; how it was run: as §1
Staphylococcus aureus [25] = experiment: Antibacterial activity against methicillin-susceptible Staphylococcus aureus ATCC 13709 assessed as change in bacterial burden at 40 mg/liter after 4 hrs; assay type: functional
Staphylococcus aureus [26] = experiment: Antibacterial activity against methicillin-susceptible Staphylococcus aureus ATCC 13709 assessed as change in bacterial burden at 10 mg/liter after 6 hrs; assay type: functional; how it was run: as §1
Staphylococcus aureus [27] = experiment: Antibacterial activity against methicillin-resistant Staphylococcus aureus ATCC 33591 assessed as change in bacterial burden at 2.5 mg/liter after 4 hrs; assay type: functional; how it was run: as §1
Staphylococcus aureus [28] = experiment: Antibacterial activity against methicillin-susceptible Staphylococcus aureus ATCC 13709 assessed as change in bacterial burden at 1 mg/liter after 4 hrs; assay type: functional
Staphylococcus aureus [29] = experiment: Antibacterial activity against methicillin-resistant Staphylococcus aureus ATCC 33591 assessed as change in bacterial burden at 5 mg/liter after 4 hrs; assay type: functional; how it was run: as §1
Staphylococcus aureus [30] = experiment: Antibacterial activity against methicillin-resistant Staphylococcus aureus ATCC 33591 assessed as change in bacterial burden at 10 mg/liter after 12 hrs; assay type: functional; how it was run: as §1
Staphylococcus aureus [31] = experiment: Antibacterial activity against methicillin-resistant Staphylococcus aureus ATCC 33591 assessed as change in bacterial burden at 1 mg/liter after 8 hrs; assay type: functional; how it was run: as §1
[32] = Half life in human serum at 7.5 mg/kg; assay type: ADME, organism-based; design: dose 7.5 mg/kg
Staphylococcus aureus [33] = experiment: Antibacterial activity against methicillin-resistant Staphylococcus aureus ATCC 33591 assessed as change in bacterial burden at 10 mg/liter after 6 hrs; assay type: functional; how it was run: as §1
Staphylococcus aureus [34] = experiment: Antibacterial activity against methicillin-susceptible Staphylococcus aureus ATCC 13709 assessed as change in bacterial burden at 2.5 mg/liter after 6 hrs; assay type: functional
Staphylococcus aureus [35] = experiment: Antibacterial activity against methicillin-susceptible Staphylococcus aureus ATCC 13709 assessed as bacterial killing at 50 times MIC after 24 hrs in presence of human albumin; assay type: functional, organism-based

CCCCCCCCCCNCCN[C@@]1(C)C[C@H](O[C@H]2[C@H](Oc3c4cc5cc3Oc3ccc(cc3Cl)[C@@H](O)[C@@H](NC(=O)[C@@H](CC(C)C)NC)C(=O)N[C@@H](CC(N)=O)C(=O)N[C@H]5C(=O)N[C@H]3C(=O)N[C@H](C(=O)N[C@H](C(=O)O)c5cc(O)c(CNCP(=O)(O)O)c(O)c5-c5cc3ccc5O)[C@H](O)c3ccc(c(Cl)c3)O4)O[C@H](CO)[C@@H](O)[C@@H]2O)O[C@@H](C)[C@H]1O [TELAVANCIN]
deltalog10CFU/ml (Staphylococcus aureus [1]): -2.7
deltalog10CFU/ml (Staphylococcus aureus [2]): -5.1
deltalog10CFU/ml (Staphylococcus aureus [3]): -1.6
deltalog10CFU/ml (Staphylococcus aureus [4]): -2.6
deltalog10CFU/ml (Staphylococcus aureus [5]): -4.2
deltalog10CFU/ml (Staphylococcus aureus [6]): -3.4
deltalog10CFU/ml (Staphylococcus aureus [7]): -4.7
log10CFU/g (Staphylococcus aureus [8]): 4.7
deltalog10CFU/ml (Staphylococcus aureus [9]): -0.8
deltalog10CFU/ml (Staphylococcus aureus [10]): -2.9
deltalog10CFU/ml (Staphylococcus aureus [11]): -4.7
deltalog10CFU/ml (Staphylococcus aureus [12]): -4.6
deltalog10CFU/ml (Staphylococcus aureus [13]): -2.4
LCK (Staphylococcus aureus [14]): >3
deltalog10CFU/ml (Staphylococcus aureus [15]): -3.9
deltalog10CFU/ml (Staphylococcus aureus [16]): -3.2
Activity (Staphylococcus aureus [17]): Dose-dependent effect
Activity (Staphylococcus aureus [18]): Active
Activity (Plasma): 92%
Activity (Staphylococcus aureus [19]): Active
deltalog10CFU/ml (Staphylococcus aureus [20]): -4.7
Activity (Staphylococcus aureus [21]): Active
RatioAUC/MIC [22]: 404
deltalog10CFU/ml (Staphylococcus aureus [23]): -4.7
deltalog10CFU/ml (Staphylococcus aureus [24]): -3.6
deltalog10CFU/ml (Staphylococcus aureus [25]): -2.8
deltalog10CFU/ml (Staphylococcus aureus [26]): -3.3
deltalog10CFU/ml (Staphylococcus aureus [27]): -1.7
deltalog10CFU/ml (Staphylococcus aureus [28]): -1.3
deltalog10CFU/ml (Staphylococcus aureus [29]): -2.1
deltalog10CFU/ml (Staphylococcus aureus [30]): -5.1
deltalog10CFU/ml (Staphylococcus aureus [31]): -3.5
half-life [32]: 7 h
deltalog10CFU/ml (Staphylococcus aureus [33]): -3
deltalog10CFU/ml (Staphylococcus aureus [34]): -2.6
Activity (Staphylococcus aureus [35]): Active
